Measured values collected from several papers.
CDK9: Cyclin-dependent kinase 9 (CDK9, Homo sapiens, UniProt P50750)
CDK9 with cyclin K: Cyclin-dependent kinase 9, with cyclin K (CDK9, Homo sapiens, UniProt P50750)
CDK9 with cyclin T1: Cyclin-dependent kinase 9, with cyclin T1 (CDK9, Homo sapiens, UniProt P50750)

| SMILES | target | read-out | action | method | tested at | quantity | value |
| --- | --- | --- | --- | --- | --- | --- | --- |
| C[C@H](c1cccc(C#N)c1)n1cc(Cl)cc(C(N)=O)c1=N | CDK9 | cell-free assay |  | competition with immobilised ligand | 1 µM | remaining binding | 84% |
| O=C(CSc1nc2nccnc2c(=O)n1CCc1ccccc1)Nc1nccs1 | CDK9 with cyclin K | enzyme activity | inhibitor |  | 10 µM | inhibition | -8% |
| Cc1ccc(NC(=O)c2ccc(CN3CCN(C)CC3)cc2)cc1Nc1nc(-c2cccnc2)cs1 | CDK9 with cyclin T1 | cell-free assay |  |  | 0.5 µM | remaining signal | 99.2% |
| CNC(=O)c1ccc(Nc2ncc(C(F)(F)F)c(NCc3nccnc3N(C)S(C)(=O)=O)n2)cc1 | CDK9 | cell-free assay |  | competition with immobilised ligand | 0.1 µM | remaining binding | 86% |
| CNC(=O)c1cc(Oc2ccc(NC(=O)Nc3ccc(Cl)c(C(F)(F)F)c3)cc2)ccn1 | CDK9 with cyclin T1 | enzyme activity | inhibitor |  | 10 µM | inhibition | -6% |
| N#CCCc1ccc2c(c1)-c1[nH]c3ccc([N+](=O)[O-])cc3c1CC(=O)N2 | CDK9 with cyclin K | cell-free assay |  |  | 0.5 µM | remaining signal | 23.7% |
| CN(C)CC#Cc1ccc(OCCCc2sc(N3CCc4cccc(C(=O)Nc5nc6ccccc6s5)c4C3)nc2C(=O)O)c(F)c1 | CDK9 | cell-free assay |  | competition with immobilised ligand | 1 µM | remaining binding | 94% |
| Cc1ccc(Nc2nccc(N(C)c3ccc4c(C)n(C)nc4c3)n2)cc1S(N)(=O)=O | CDK9 with cyclin T1 | enzyme activity | inhibitor |  | 0.5 µM | remaining activity | 91.5% |
| CCN(CC)c1ccc(C2=NNC(=O)CC2C)cc1[N+](=O)[O-] (centres unmarked) | CDK9 with cyclin T1 | enzyme activity | inhibitor |  | 10 µM | remaining activity | 105% |
| COc1cc(-c2cc(-c3ccc(N4CCNCC4)cc3)cnc2C)cc(OC)c1OC | CDK9 with cyclin T1 | enzyme activity | inhibitor |  | 0.1 µM | inhibition | 3% |
| CC(C)(C)c1nc(-c2cccc(NS(=O)(=O)c3c(F)cccc3F)c2F)c(-c2ccnc(N)n2)s1 | CDK9 with cyclin T1 | enzyme activity | inhibitor | radiometric | 1 µM | remaining activity | 106% |
| Cc1cc(NC(=O)c2cccc(S(F)(F)(F)(F)F)c2)cc(-n2ccn3nc(-c4cccnc4)cc23)c1 | CDK9 | cell-free assay |  | competition with immobilised ligand | 1 µM | remaining binding | 100% |
| Cc1cnc(NC2CCOCC2)nc1-n1cnc(C(=O)NC(CN)c2cc(F)cc(Cl)c2)c1 (centres unmarked) | CDK9 with cyclin T1 | enzyme activity | inhibitor | radiometric | 1 µM | remaining activity | 46% |
| CCOC(=O)c1cc2cc(-c3cc(C(=O)NCc4ccc(C(=O)O)cc4)nn3C)ccc2[nH]1 | CDK9 | cell-free assay |  | competition with immobilised ligand | 0.1 µM | remaining binding | 97% |
| CCN(CC)CCNC(=O)c1c(C)[nH]c(/C=C2\C(=O)Nc3ccc(F)cc32)c1C | CDK9 with cyclin T1 | enzyme activity | inhibitor |  | 10 µM | inhibition | 37% |
| c1ccc(CNc2nc(N3CCOc4ccccc43)nc3c2CCCC3)cc1 | CDK9 | target engagement in cells | inhibitor | chemoproteomics | 20 mM | inhibition | -15.3% |

| SMILES | target | read-out | action | method | tested at | quantity | value |
| --- | --- | --- | --- | --- | --- | --- | --- |
| Nc1nc(Nc2ccc(S(N)(=O)=O)cc2)sc1C(=O)c1ccccc1[N+](=O)[O-] | CDK9 | enzyme activity | inhibitor |  | 0.1 µM | inhibition | 90 to 93% |
| c1ccc(N2CCN(Cc3nc4ccccc4[nH]3)CC2)nc1 | CDK9 | binding |  | competition with immobilised ligand | 1 µM | remaining binding | 100% |
| CCOc1cc(-c2nncn2C)ccc1Nc1ncc2cc(C)nc(NCC(C)(C)C)c2n1 | CDK9 with cyclin K | cell-free assay |  | TR-FRET | 1 µM | inhibition | ≤ 15% |
| CC(C)(C)c1nc2c(s1)c1nc(N)ncc1c1ccc(NS(=O)(=O)c3c(F)cccc3F)c(F)c12 | CDK9 with cyclin K | enzyme activity | inhibitor | radiometric | 1 µM | remaining activity | 93% |
| Nc1ncnc2occ(-c3ccc(NC(=O)Nc4cc(C(F)(F)F)ccc4F)cc3)c12 | CDK9 | cell-free assay | inhibitor |  | 20 µM | remaining signal | 0.15% |
| CO[C@@H](C)c1c(Nc2ccc([C@H](N(C)C(=O)C3CCS(=O)(=O)CC3)C(F)(F)F)cc2)cnc2cc(Cl)nn12 | CDK9 | cell-free assay |  | competition with immobilised ligand | 1 µM | remaining binding | 85% |
| CCCS(=O)(=O)Nc1ccc(F)c(C(=O)c2c[nH]c3ncc(-c4ccc(Cl)cc4)cc23)c1F | CDK9 with cyclin T1 | enzyme activity | inhibitor |  | 1 µM | inhibition | < 10% |
| C#Cc1cccc(Nc2ncnc3cc(OCCOC)c(OCCOC)cc23)c1 | CDK9 with cyclin T1 | cell-free assay |  |  | 0.5 µM | remaining signal | 87.3% |
| Cc1ccc(NC(=O)c2ccc(C)c(C(F)(F)F)c2)cc1C#Cc1nn(C2CCC(O)CC2)c2ncnc(N)c12 (centres unmarked) | CDK9 with cyclin T1 | cell-free assay |  |  | 10 µM | remaining signal | 113% |
| COc1cc(Nc2cnc(C#N)c(O[C@H](C)CN(C)C)n2)ncc1-c1cnn(C)c1 | CDK9 with cyclin T1 | enzyme activity | inhibitor | radiometric | 1 µM | remaining activity | 84% |
| O=C1Nc2ccc(Cl)cc2C1=Cc1cc(Cl)c(O)c(Cl)c1 | CDK9 with cyclin K | cell-free assay |  |  | 0.5 µM | remaining signal | 79.4% |
| CN(C)C1CCN(CC#Cc2nn(C3CCCC3)c3nc(NCc4ccccc4)ncc23)C1 (centres unmarked) | CDK9 with cyclin T1 | enzyme activity | inhibitor | FRET | 10 µM | inhibition | -12% |
| Cc1ccc(C(=O)Nc2ccc(CN3CCN(C)CC3)c(C(F)(F)F)c2)cc1C#Cc1cnc2cccnn12 | CDK9 | enzyme activity | inhibitor |  | 23.5 nM | remaining activity | 96% |
| COc1cc(Cl)c(C(=O)N[C@@H](CN[C@H]2CC[C@@H](N)CC2)Cc2ccc(C#N)cc2)cc1-c1ccc(CN[C@H](C)c2ccc(C)cc2)o1 | CDK9 with cyclin T1 | enzyme activity | inhibitor |  | 1 µM | remaining activity | 99% |
| O=C1NC(=O)c2cc(Nc3ccc(F)cc3)c(Nc3ccc(F)cc3)cc21 | CDK9 with cyclin T1 | cell-free assay |  |  | 0.5 µM | remaining signal | 95.4% |
| CS(=O)(=O)NCC[C@H](NC(=O)c1cncc2c1cnn2-c1ccc(F)cc1)c1ccnc(S(C)(=O)=O)c1 | CDK9 | cell-free assay |  | competition with immobilised ligand | 1 µM | remaining binding | 100% |
